High-throughput results (PubChem BioAssay)
KCNQ1 act = potentiators or activators of human KCNQ1 potassium channel; P51787; CHO-K1 KCNQ1, thallium flux FluxOR fluorescence; hits give high values; B-score at 10 µM; 310,000 tested, 0.35% active;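 active = fluorescence ratio B-score, a plate-corrected score, at least three library SD, with initial intensity B-score within 5 SD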
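Assay system: stable KCNQ1 CHO-K1 line; medium: assay buffer, equal DMSO in all wells; timing: 90 min dye loading and 20 min compound exposure, both at room temperature; technique: kinetic FluxOR thallium fluorescence, 10-s 1-Hz baseline, 110-s post-stimulus read; read-out basis: B score of baseline-normalized fluorescence ratio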
Cl transport mod = modulators of human KCC2 chloride dependent transport. Q9H2X9. KCC2 cells, thallium flux FluoZin-2 fluorescence. B-score of Tl+ flux slope (higher = more flux/activation; lower = inhibition) at 10 µM. 190,000 tested, 2.2% active. AID 1456;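 active = thallium flux slope and its plate-corrected score both differing from the plate sample mean at a set confidence after two filtering rounds, in either direction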;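 note: slope of fluorescence scaled to starting intensity during 10 to 20 s after thallium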
KCNQ1 block = human KCNQ1 channel inhibition; P51787; CHO-K1 KCNQ1, FluxOR thallium flux fluorescence; hits give high values; B-score at 10 µM; 310,000 tested, 1.3% active;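 active = compounds whose thallium flux B-score, printed positive for inhibition, exceeds three library SD while starting fluorescence stays within three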;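 note: channel opened by potassium depolarization with thallium stimulus after 20 min compound exposure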
hERG protect = shields human hERG channel from block by proarrhythmic agents; CHO-hERG, FluxOR thallium flux, dofetilide IC70 present; activation (rescue from dofetilide block), less the hit threshold, % at 10 µM; AID 1511; 310,000 tested, 0.51% active;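 active = activation above the mean of controls blocked by dofetilide plus 5 SD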;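 note: thallium influx through hERG after potassium depolarization seen as dye fluorescence rise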
Target sequence (Q12809 whole entry, looked up): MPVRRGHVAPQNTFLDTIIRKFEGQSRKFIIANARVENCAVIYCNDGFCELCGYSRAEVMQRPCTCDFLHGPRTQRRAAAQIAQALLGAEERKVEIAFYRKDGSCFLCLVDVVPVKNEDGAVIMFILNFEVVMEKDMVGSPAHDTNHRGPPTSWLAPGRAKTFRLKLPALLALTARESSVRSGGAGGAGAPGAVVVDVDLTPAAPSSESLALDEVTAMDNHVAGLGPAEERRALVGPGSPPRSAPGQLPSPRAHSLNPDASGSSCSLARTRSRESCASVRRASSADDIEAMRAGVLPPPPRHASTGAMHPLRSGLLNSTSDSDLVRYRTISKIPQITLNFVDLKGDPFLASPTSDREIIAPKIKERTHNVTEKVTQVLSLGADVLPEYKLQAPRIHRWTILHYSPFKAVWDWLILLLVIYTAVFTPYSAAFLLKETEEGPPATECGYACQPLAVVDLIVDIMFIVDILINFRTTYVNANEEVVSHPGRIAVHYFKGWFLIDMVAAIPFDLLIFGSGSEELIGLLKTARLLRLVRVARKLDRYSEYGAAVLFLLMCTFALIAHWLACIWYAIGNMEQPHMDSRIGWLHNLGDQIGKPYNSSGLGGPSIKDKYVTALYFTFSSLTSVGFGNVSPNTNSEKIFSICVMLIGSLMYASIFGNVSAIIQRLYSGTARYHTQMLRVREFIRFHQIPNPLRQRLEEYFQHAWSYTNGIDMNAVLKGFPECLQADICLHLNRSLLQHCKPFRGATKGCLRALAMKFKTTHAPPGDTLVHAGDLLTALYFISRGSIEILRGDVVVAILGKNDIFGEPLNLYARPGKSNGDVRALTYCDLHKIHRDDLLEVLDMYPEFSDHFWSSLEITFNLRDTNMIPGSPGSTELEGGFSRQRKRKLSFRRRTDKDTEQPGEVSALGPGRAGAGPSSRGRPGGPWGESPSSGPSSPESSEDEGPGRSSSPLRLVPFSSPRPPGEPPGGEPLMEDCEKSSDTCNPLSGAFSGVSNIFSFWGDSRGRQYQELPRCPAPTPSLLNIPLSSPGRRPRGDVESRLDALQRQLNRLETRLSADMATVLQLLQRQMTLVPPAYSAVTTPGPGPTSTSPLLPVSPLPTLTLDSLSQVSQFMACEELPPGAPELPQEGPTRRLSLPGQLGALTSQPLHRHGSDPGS
KCNK9 block = inhibitors of human KCNK9 two-pore domain potassium channel; Q9NPC2; HEK293 KCNK9, FluxOR thallium flux fluorescence; hits give low values; B-score at 10 µM; 310,000 tested, 1.2% active;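 active = ratio B-score over 3 SD below the library mean, with starting fluorescence within 5 SD of its mean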;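 note: negative B-score means less thallium flux so channel inhibition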
KCNK3 block = human KCNK3 channel inhibition, primary screen; B-score at 10 µM; O14649; 340,000 tested, 0.84% active; CHO-KCNK3 thallium flux, FluxOR fluorescence; hits give low values;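 active = B-score under library mean minus 4 SD, starting fluorescence ratio at most library mean plus 5 SD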;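 note: more negative B-score means stronger inhibition of thallium flux through KCNK3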
KCC2 sec1 = confirmation of human KCC2 transport modulators | AID 1713 | normalised thallium flux (F/F0 slope) at 10 µM | shares compounds with Cl transport mod | 3,700 tested, 15% active | HEK293-KCC2, thallium flux, FluoZin2 fluorescence; hits give high values;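 active = thallium flux slope above the same plate's solvent-only control mean plus 3 SD; inconclusive = the two replicate wells disagree; inactive = no significant difference from solvent-only control wells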
KCC2 bumet counter = thallium flux despite bumetanide block in KCC2 cells, secondary assay 3. normalized thallium flux at 10 µM. HEK293-KCC2 + bumetanide/ouabain, thallium flux FluoZin2; hits give high values. shares compounds with Cl transport mod. 3,700 tested, 49% active. AID 1714;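 active = thallium entry rate above the same plate's blocked-transporter control wells by more than 3 SD; inconclusive = the two repeat wells disagree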;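 note: raw slope of fluorescence over initial fluorescence between 10 and 20 s after thallium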
KCC2 secondary2 = KCC2 (human) modulation, second secondary assay; shares compounds with Cl transport mod; 3,700 tested, 23% active; normalized thallium flux at 10 µM; HEK293-KCC2, thallium flux FluoZin2 fluorescence; actives lie on both sides; F/F0 rise rate, 10–20 s post-thallium;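 active = thallium flux slope more than 3 SD above or below the plate's solvent-only control mean, mostly below; inconclusive = the two repeat wells disagreed; inactive = no significant shift from solvent-only controls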
HEK293 Tl flux = counter-screen for KCC2 modulators: effect in parental HEK293 cells | thallium flux rate (normalised fluorescence) at 10 µM | AID 1716 | shares compounds with Cl transport mod | 3,700 tested, 46% active | thallium flux FluoZin2, ouabain; baseline-ratio fluorescence slope, 10–20 s after thallium;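 active = thallium flux rate significantly above the same plate's solvent-only control wells, beyond their mean plus 3 SD; inconclusive = the two replicate wells gave conflicting results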
KCC2 retest ouab = modulates human KCC2 on retest with ouabain | shares compounds with Cl transport mod | HEK293-KCC2, thallium flux FluoZin2 fluorescence; bidirectional: low = inhibitor, high = activator | raw Tl+ flux slope (below DMSO = inhibition, above = activation) at 10 µM | 3,700 tested, 48% active | AID 1717;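 active = thallium flux slope beyond 3 SD from same-plate DMSO control mean in most replicates, usually higher, sometimes lower; inconclusive = repeat tests gave conflicting results; inactive = no significant difference from controls in most replicates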;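 note: slope of initial-normalized fluorescence between seconds 10 and 20 after thallium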
HEK counter2 = acts in parental HEK cells, second KCC2 counter-screen; shares compounds with Cl transport mod; HEK293 parental, thallium flux FluoZin-2 fluorescence slope; thallium flux slope at 10 µM; 3,700 tested, 33% active;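 active = thallium flux slope above the same plate's solvent-control mean plus 3 SD in both duplicate wells; inconclusive = duplicate wells that disagreed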;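 note: run without ouabain in cells lacking the KCC2 cotransporter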
Large screens that a line does not name were inactive (follow-up assays come after a bar, where shown). Most compounds without a hit are left out; they make up all but 4.1% or so of the library.

Cc1sc2ncnc(SCC(=O)Nc3nc(-c4ccc(F)c(F)c4)cs3)c2c1C	Cl transport mod 45 | KCC2 sec1 0.026 | KCC2 bumet counter 0.078 | KCC2 secondary2 0.046 | HEK293 Tl flux 0.04 | KCC2 retest ouab 0.072 | HEK counter2 0.022
O=c1c2cc(Br)ccc2[nH]c(=S)n1Cc1cccnc1	Cl transport mod 5.4 | KCC2 sec1 inconclusive | KCC2 bumet counter 0.025 | KCC2 secondary2 inactive | HEK293 Tl flux 0.014 | KCC2 retest ouab inactive | HEK counter2 0.012
COC(=O)c1cccc(C23CC4(C2)[C@H](CN(Cc2cccnc2)[C@@H]4c2ccccc2)C3c2ccc(C(F)(F)F)cc2)c1 (stereo partly drawn)	Cl transport mod -3.21 (no result: KCNK3 block) | KCC2 sec1 inconclusive | KCC2 bumet counter 0.0085 | KCC2 secondary2 inactive | HEK293 Tl flux inactive | KCC2 retest ouab inactive | HEK counter2 inactive
CCOc1ccc(CN(C(=O)c2oc3ccccc3c2C)C2CCS(=O)(=O)C2)cc1 (stereo not drawn)	none | KCC2 sec1 inactive | KCC2 bumet counter inactive | KCC2 secondary2 inactive | HEK293 Tl flux inactive | KCC2 retest ouab inactive | HEK counter2 inactive
CCS(=O)(=O)NCc1ccc2c(c1)cc(C)n2C	Cl transport mod -3.1 | KCC2 sec1 inactive | KCC2 bumet counter inactive | KCC2 secondary2 inactive | HEK293 Tl flux inactive | KCC2 retest ouab inactive | HEK counter2 inactive
O=C(Nc1cc(C(F)(F)F)ccc1Cl)c1ccncc1	none
COc1cccc(CNC(=O)c2cc3c(C)nc4ccccc4c3o2)c1	none (no result: Cl transport mod)
CCC(C)NC(=O)c1ccccc1NC(=O)C(C)N(c1ccccc1)S(C)(=O)=O (stereo not drawn)	none
Cc1ccc2c(C)nc(Nc3nc(CSc4nnc(C)s4)cc(=O)[nH]3)nc2c1	none | KCC2 sec1 inactive | KCC2 bumet counter inactive | KCC2 secondary2 inactive | HEK293 Tl flux inactive | KCC2 retest ouab inactive | HEK counter2 inconclusive
CCOC(=O)C1=C(N)OC2=C(C(=O)CCC2)C1c1sccc1C (stereo not drawn)	Cl transport mod -6.4 | KCC2 sec1 inactive | KCC2 bumet counter inactive | KCC2 secondary2 inconclusive | HEK293 Tl flux 0.0062 | KCC2 retest ouab inactive | HEK counter2 0.0088
CCC(C)n1cnc2c(=O)oc3ccccc3c21 (stereo not drawn)	none
Cc1cc(C)n(-c2ccc(C(=O)NCCCN3CCOCC3)cc2)n1	none
O=C(OCCCCN1C(=O)c2ccccc2C1=O)c1n[nH]c2ccccc12	Cl transport mod -2.92 | KCC2 sec1 inactive | KCC2 bumet counter 0.00674 | KCC2 secondary2 inactive | HEK293 Tl flux inconclusive | KCC2 retest ouab inconclusive | HEK counter2 inactive
CCOc1ccccc1NC(=O)c1cccc(NC(=O)CC(c2ccccc2)c2ccccc2)c1	none
Cc1nnc(SCC(=O)NC(C)(C)C)n1NCc1cccc(Br)c1	none (no result: Cl transport mod)
C=CCSc1nnc(NC(=O)C2CSC3(C)CCC(=O)N23)s1 (stereo not drawn)	none (no result: Cl transport mod)
CCC1CCCCN1C(=O)CSc1nnc(-c2c[nH]c3ccccc23)o1 (stereo not drawn)	Cl transport mod -3.3 | KCC2 sec1 inactive | KCC2 bumet counter inactive | KCC2 secondary2 inactive | HEK293 Tl flux inactive | KCC2 retest ouab 0.022 | HEK counter2 inconclusive
Fc1cccc(-c2cc3nc(-c4ccccc4)cc(N4CCC5(CC4)OCCO5)n3n2)c1	none
Cc1ccc(C(=O)N/N=C/c2ccc([N+](=O)[O-])s2)cc1	Cl transport mod 6.6 | KCC2 sec1 inactive | KCC2 bumet counter 0.015 | KCC2 secondary2 inactive | HEK293 Tl flux 0.016 | KCC2 retest ouab inconclusive | HEK counter2 inconclusive
COc1ccccc1NC(=O)c1cccc(S(=O)(=O)N2CCN(Cc3ccccc3)CC2)c1	none (no result: Cl transport mod)
COc1ccc(-c2nnc(-c3ccc(N)cc3)o2)cc1	none
O=C(c1cnccn1)N1CCCC(N2CCN(c3cccc(Cl)c3)CC2)C1 (stereo not drawn)	none (no result: Cl transport mod)
Cc1cc(C)nc(NS(=O)(=O)c2ccc(NC(=S)NC(=O)c3ccco3)cc2)n1	none
COc1ccc2nc(Nc3ccccc3OC)sc2c1	none
CC(=O)Nc1ccc(S(=O)(=O)NC(C)c2ccccc2)cc1 (stereo not drawn)	none (no result: Cl transport mod)
CCCCCCCn1c(NC(=O)CC)nc2ccccc21	Cl transport mod 6.5 | KCC2 sec1 inconclusive | KCC2 bumet counter 0.027 | KCC2 secondary2 inactive | HEK293 Tl flux 0.011 | KCC2 retest ouab inactive | HEK counter2 0.011
COc1ccc2cc(C(=O)C3CCCN(C(=O)c4cnccn4)C3)ccc2c1 (stereo not drawn)	none
COC(=O)C1=C(Cn2cnc3ccccc32)NC(=O)NC1c1cc(C)ccc1C (stereo not drawn)	none
CC(=O)c1c(N2CCOCC2)[nH]c(-c2ccccc2)nc1=S	Cl transport mod 13 | KCC2 sec1 0.017 | KCC2 bumet counter 0.032 | KCC2 secondary2 inconclusive | HEK293 Tl flux 0.019 | KCC2 retest ouab 0.041 | HEK counter2 inconclusive
Cc1ccc(S(=O)(=O)N2CCC(C(=O)OCc3c(C)noc3C)CC2)cc1C	none (no result: Cl transport mod)
Cc1c(N2C(=O)/C(=C\c3ccccc3O)SC2=S)c(=O)n(-c2ccccc2)n1C	KCNQ1 act 42, Cl transport mod 52, hERG protect 17 | KCC2 sec1 0.027 | KCC2 bumet counter 0.062 | KCC2 secondary2 0.068 | HEK293 Tl flux 0.068 | KCC2 retest ouab 0.063 | HEK counter2 0.064
Clc1ccc(-c2csc(NNC3=NCCCCC3)n2)cc1	Cl transport mod -4.4 | KCC2 sec1 inconclusive | KCC2 bumet counter inactive | KCC2 secondary2 inactive | HEK293 Tl flux inactive | KCC2 retest ouab 0.019 | HEK counter2 inactive
CCC1CCCCN1C(=O)c1ccc(OC2CCN(C(=O)C3CC3)CC2)cc1 (stereo not drawn)	none
O=C1NCC(COCc2ccco2)O1 (stereo not drawn)	Cl transport mod -4.8 | KCC2 sec1 inactive | KCC2 bumet counter inactive | KCC2 secondary2 inactive | HEK293 Tl flux inconclusive | KCC2 retest ouab inactive | HEK counter2 inactive
CC(/C=N/n1c(-c2cc(C)[nH]n2)n[nH]c1=S)=C\c1ccccc1	Cl transport mod -4.42 | KCC2 sec1 inactive | KCC2 bumet counter inactive | KCC2 secondary2 inactive | HEK293 Tl flux inconclusive | KCC2 retest ouab inactive | HEK counter2 inactive
